Columns and labels:
Liver cytosol = assay: Drug metabolism in human liver cytosol assessed as BILR355 formation at 10 uM by LC-MS/MS analysis; format: ADME, tissue-based
How it was run: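 BILR 402 (10 μM final) was incubated with human liver S9 or cytosol (1 mg/mL protein) in 0.05 M potassium phosphate pH 7.4 at 37 °C. Runs were done with or without 2.5 mM NADPH. Samples at 10, 20, 30 and 60 min were quenched in nevirapine/acetonitrile, filtered and analysed by LC-MS/MS; duplicate.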

Aldehyde oxidase = biological target: T1, Aldehyde oxidase (Homo sapiens, UniProt Q06278); assay: Activity at human recombinant AO expressed in Escherichia coli cells assessed as enzyme-mediated BILR516 metabolite formation at 5 uM by LC-MS/MS analysis; format: ADME
T1 sequence (Q06278 whole entry): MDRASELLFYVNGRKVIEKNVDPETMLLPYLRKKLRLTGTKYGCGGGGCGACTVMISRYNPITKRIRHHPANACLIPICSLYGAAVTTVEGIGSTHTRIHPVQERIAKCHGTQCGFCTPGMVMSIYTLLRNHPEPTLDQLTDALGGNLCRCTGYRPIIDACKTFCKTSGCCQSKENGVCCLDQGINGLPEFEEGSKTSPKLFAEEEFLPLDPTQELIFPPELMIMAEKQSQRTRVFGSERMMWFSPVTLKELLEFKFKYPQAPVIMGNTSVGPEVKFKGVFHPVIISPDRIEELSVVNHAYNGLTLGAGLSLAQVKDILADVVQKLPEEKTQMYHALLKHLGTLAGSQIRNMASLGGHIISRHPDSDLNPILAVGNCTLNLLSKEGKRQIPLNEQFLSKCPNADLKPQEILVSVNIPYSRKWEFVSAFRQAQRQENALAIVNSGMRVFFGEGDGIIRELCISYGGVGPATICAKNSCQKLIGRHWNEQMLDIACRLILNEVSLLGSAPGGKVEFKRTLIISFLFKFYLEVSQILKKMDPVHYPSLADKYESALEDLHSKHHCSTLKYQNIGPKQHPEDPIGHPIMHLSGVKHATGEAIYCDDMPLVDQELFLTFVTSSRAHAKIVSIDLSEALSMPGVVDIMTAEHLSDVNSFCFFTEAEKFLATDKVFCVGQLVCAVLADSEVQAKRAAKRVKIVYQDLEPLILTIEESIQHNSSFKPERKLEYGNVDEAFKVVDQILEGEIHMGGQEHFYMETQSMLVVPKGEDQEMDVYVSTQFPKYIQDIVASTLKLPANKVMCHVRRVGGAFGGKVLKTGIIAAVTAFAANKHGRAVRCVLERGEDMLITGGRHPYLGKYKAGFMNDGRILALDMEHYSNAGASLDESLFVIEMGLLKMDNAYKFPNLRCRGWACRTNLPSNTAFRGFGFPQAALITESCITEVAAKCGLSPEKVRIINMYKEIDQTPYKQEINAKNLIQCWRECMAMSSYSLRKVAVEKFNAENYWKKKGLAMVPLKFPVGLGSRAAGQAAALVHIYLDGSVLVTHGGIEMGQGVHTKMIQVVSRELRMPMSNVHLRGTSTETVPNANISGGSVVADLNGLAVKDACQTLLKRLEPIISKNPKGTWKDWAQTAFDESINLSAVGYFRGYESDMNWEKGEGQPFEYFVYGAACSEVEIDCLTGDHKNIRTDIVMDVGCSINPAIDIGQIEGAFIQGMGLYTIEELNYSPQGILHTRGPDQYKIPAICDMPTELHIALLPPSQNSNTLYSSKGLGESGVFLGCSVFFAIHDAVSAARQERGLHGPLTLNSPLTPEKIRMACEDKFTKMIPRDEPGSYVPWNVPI
How it was run: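 BILR 402 (5 μM final) incubated with cytosolic extract of E. coli expressing human AO, or control E. coli cytosol lacking AO, 0.1 mg/mL protein, 0.05 M potassium phosphate pH 7.4, 37 °C.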

Cytochrome P450 2D6 = Cytochrome P450 2D6 (Homo sapiens, UniProt P10635); assay: Activity at recombinant CYP2D6 (unknown origin) expressed in baculovirus-infected insect cells assessed as enzyme-mediated drug depletion at 1 to 10 uM by LC-MS/MS analysis in presence of NADPH; format: ADME
How it was run: (§1)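 BILR 402 (1 or 10 μM) with baculovirus/insect-cell recombinant CYPs, levels scaled to average liver content (1A2 2, 2A6 1, 2B6 0.1, 2C9 1.5, 2C19 1.5, 2D6 0.3, 3A4 5 pmol/mL). Buffer 0.1 M potassium phosphate, 5 mM MgCl2, pH 7.4; 2.5 mM NADPH; 37 °C. Non-transfected insect microsomes served as controls. Aliquots taken 0.5–30 min and acetonitrile-quenched; depletion measured by LC-MS/MS with isotope-labelled internal standard.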

Cytochrome P450 2C9 = Cytochrome P450 2C9 (Homo sapiens, UniProt P11712); assay: Activity at recombinant CYP2C9 (unknown origin) expressed in baculovirus-infected insect cells assessed as enzyme-mediated drug depletion at 1 to 10 uM by LC-MS/MS analysis in presence of NADPH; format: ADME; how it was run: as §1
Cytochrome P450 2C19 = Cytochrome P450 2C19 (Homo sapiens, UniProt P33261); assay: Activity at recombinant CYP2C19 (unknown origin) expressed in baculovirus-infected insect cells assessed as enzyme-mediated drug depletion at 1 to 10 uM by LC-MS/MS analysis in presence of NADPH; format: ADME; how it was run: as §1
Sequence of Cytochrome P450 2C19 (P33261 whole entry): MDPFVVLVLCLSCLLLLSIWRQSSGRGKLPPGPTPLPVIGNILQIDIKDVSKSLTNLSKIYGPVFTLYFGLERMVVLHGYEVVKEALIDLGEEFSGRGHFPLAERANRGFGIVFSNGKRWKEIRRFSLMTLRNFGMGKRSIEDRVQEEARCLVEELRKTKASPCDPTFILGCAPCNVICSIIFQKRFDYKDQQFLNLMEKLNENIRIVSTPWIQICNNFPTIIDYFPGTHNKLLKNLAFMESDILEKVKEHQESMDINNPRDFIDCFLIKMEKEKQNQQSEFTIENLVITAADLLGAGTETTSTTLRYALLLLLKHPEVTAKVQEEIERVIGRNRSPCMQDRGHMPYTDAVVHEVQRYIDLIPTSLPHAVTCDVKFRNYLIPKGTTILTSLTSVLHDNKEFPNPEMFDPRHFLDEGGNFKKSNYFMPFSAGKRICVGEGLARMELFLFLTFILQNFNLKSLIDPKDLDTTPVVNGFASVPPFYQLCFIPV

Sequence of Cytochrome P450 2C9 (P11712 whole entry): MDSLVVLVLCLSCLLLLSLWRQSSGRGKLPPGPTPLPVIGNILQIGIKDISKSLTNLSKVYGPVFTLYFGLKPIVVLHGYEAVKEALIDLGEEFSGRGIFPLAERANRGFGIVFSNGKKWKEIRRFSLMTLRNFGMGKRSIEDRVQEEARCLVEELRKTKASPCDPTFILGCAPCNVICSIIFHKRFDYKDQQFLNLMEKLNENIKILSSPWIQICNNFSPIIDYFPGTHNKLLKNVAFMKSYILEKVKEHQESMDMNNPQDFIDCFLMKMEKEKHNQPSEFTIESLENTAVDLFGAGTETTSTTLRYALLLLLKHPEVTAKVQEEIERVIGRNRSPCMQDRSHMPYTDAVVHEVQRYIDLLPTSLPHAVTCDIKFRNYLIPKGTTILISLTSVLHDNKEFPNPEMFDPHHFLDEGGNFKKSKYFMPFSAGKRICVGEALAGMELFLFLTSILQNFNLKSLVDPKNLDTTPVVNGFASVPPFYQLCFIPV
Sequence of Cytochrome P450 2D6 (P10635 whole entry): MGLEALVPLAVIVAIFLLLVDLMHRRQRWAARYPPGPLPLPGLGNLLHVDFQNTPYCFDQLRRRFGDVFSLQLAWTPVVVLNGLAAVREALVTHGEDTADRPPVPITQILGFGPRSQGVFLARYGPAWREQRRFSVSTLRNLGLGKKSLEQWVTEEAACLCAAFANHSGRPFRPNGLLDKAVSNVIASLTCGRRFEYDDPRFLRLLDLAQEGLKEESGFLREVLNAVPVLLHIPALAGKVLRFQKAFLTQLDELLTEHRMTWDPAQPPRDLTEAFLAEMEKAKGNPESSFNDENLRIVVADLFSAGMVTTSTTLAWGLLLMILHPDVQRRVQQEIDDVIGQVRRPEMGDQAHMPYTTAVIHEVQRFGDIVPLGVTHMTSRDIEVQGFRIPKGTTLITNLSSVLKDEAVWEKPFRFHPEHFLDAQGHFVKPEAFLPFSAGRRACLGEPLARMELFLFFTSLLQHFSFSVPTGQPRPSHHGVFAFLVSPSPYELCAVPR

Structure (SMILES): CCN1c2ncc(CCOc3ccnc4ccccc34)cc2C(=O)N(C)c2cccnc21
- Drug metabolism (Liver cytosol): metabolite_not_detected
- Drug metabolism (Aldehyde oxidase): metabolite_detected
- Drug metabolism (Cytochrome P450 2D6): metabolite_not_detected
- Drug metabolism (Cytochrome P450 2C9): metabolite_not_detected
- Drug metabolism (Cytochrome P450 2C19): metabolite_not_detected

Source: ChEMBL document CHEMBL3525945, “Metabolic switching of BILR 355 in the presence of ritonavir. II. Uncovering novel contributions by gut bacteria and aldehyde oxidase” (Drug Metab Dispos, 2012)
